Source: publication PMC8717676 (The Journal of nutritional biochemistry, 2011)
“And” between values parts separate entries of the source, which are not always exact repeats. Equal entries are not always repeated. Where two headings read alike, the source gives them in different places.

Experiments:
[1] = tested on: ATP synthase from E. coli; details: cited from earlier work
F1-ATPase = F1-ATPase (Escherichia coli, UniProt P0ABA6+P0ABB0+P0ABB4); test: ATP hydrolysis by purified F1-ATPase, colorimetric phosphate release; assay type: biochemical, E. coli; details: for IC50: read-out: F1-ATPase Activity IC50
NDH-1 (Complex I) = NDH-1 (Complex I) (Escherichia coli, UniProt P31979); test: NDH-1 NADH oxidase activity in membrane vesicles; assay type: biochemical, E. coli; details: for NDH-1 Deamino-NADH oxidase Maximum inhibition: strain 1100 membranes
[2] = target: membrane-bound F1Fo-ATPase (Escherichia coli, UniProt P0ABA6+P0ABB0+P0ABB4); test: ATP hydrolysis by membrane vesicles; assay type: biochemical, E. coli; details: for IC50: two replicates of 5-6 concentrations
[3] = target: NDH-2 (alternative NADH dehydrogenase) (Escherichia coli, UniProt P00393); test: NDH-2 NADH oxidase activity in membrane vesicles of strain BA14; assay type: biochemical, E. coli
[4] = tested on: rat liver mitochondrial ATP synthase; details: read-out: IC50, rat liver mitochondrial ATP synthase; cited from earlier work
[5] = tested on: superoxide production by NDH-1 and NDH-2; assay type: biochemical, E. coli
In short: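 E. coli membrane vesicles, prepared at pH 6.0, from strain MWC215 (no NDH-2) or BA14 (nuo deletion, no NDH-1); 200 μg in 0.2 ml of 50 mM MOPS pH 7.3 with 10 mM MgCl2. Preincubated 5 min with increasing test compound, then 5 μM MitoSOX plus 1.25 mM NADH added. Dark, 15 min, 30 °C; fluorescence 510/580 nm. Background controls: no NADH; SOD (150 units).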

[6] = membrane vesicles from wild type strain 1100
[7] = read-out: Membrane-bound ATPase Activity IC50, membrane vesicles from wild type strain 1100
[8] = read-out: NDH-2 NADH oxidase IC50, strain BA14 membranes, 250 μM NADH

F1-ATPase, sequence (P0A6E6 2-139): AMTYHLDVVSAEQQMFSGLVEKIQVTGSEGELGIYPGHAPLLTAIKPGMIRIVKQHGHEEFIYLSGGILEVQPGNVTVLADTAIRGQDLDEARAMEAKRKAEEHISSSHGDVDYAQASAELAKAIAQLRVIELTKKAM
F1-ATPase, sequence (P0ABB4 2-460): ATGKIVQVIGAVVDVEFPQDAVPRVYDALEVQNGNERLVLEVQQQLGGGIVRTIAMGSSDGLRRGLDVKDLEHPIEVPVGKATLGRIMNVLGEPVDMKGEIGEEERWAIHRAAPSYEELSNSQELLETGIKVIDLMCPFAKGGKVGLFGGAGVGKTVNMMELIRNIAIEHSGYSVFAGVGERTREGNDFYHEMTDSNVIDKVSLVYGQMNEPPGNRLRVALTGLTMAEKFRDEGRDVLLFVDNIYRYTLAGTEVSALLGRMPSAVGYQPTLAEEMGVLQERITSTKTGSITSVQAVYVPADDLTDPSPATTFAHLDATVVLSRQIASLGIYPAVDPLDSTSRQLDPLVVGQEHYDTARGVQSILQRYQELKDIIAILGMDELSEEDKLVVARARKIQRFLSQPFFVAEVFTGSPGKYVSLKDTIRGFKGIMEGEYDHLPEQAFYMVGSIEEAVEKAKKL
F1-ATPase, sequence (P0ABB0 whole entry): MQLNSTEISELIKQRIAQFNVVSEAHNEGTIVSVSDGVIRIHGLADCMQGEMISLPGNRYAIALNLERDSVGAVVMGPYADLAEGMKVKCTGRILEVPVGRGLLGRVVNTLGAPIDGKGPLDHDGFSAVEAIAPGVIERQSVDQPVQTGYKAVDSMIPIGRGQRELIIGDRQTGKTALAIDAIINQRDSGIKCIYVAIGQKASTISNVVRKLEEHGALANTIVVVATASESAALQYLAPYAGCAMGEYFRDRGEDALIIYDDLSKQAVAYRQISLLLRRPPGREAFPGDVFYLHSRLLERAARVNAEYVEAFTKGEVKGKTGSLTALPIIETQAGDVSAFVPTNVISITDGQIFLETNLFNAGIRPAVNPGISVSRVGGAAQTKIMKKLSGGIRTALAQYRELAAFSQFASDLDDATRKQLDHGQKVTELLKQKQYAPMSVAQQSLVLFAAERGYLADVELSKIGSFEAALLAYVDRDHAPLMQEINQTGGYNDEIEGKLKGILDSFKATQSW
F1-ATPase, sequence (P0ABA4 whole entry, further chain): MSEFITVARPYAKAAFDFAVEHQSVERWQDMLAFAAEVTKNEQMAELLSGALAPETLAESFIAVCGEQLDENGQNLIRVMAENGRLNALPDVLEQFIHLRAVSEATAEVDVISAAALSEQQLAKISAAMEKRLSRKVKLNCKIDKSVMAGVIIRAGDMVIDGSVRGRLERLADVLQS
F1-ATPase, sequence (P0ABA6 whole entry): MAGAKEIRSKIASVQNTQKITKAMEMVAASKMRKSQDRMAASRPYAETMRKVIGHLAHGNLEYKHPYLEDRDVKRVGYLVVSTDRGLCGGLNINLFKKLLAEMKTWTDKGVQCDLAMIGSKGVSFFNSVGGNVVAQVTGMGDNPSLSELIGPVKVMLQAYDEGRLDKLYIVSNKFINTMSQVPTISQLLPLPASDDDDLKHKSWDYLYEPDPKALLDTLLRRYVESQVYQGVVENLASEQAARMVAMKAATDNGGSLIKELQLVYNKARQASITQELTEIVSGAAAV
NDH-2 (alternative NADH dehydrogenase), sequence (P00393 whole entry): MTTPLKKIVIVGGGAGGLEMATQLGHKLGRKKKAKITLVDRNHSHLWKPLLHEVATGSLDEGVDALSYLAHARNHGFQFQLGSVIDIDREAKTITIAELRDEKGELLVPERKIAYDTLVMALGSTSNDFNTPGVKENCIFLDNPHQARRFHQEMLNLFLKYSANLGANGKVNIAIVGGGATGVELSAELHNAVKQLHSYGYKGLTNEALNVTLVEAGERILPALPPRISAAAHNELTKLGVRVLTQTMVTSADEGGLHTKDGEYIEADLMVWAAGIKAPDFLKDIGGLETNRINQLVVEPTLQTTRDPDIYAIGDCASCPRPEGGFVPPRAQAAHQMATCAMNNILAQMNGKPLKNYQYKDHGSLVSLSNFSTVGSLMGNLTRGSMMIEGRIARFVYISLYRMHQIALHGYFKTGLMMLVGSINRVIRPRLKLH

Compound	extent of inhibition of E. coli ATP synthase [1]	F1-ATPase Activity Maximum inhibition (F1-ATPase) [%]	IC50 (F1-ATPase) [µM]	NDH-1 Deamino-NADH oxidase Maximum inhibition (NDH-1 (Complex I)) [%]	Membrane-bound ATPase Activity Maximum inhibition [2, 6] [%]	NDH-2 NADH oxidase Maximum inhibition ([3]; strain BA14 membranes) [%]	other results
Oc1cc(O)cc(/C=C/c2ccc(O)c(O)c2)c1 [piceatannol]	complete inhibition						
O=c1c(O)cc([C@H]2Oc3cc(O)cc(O)c3C[C@H]2O)cc2c([C@H]3Oc4cc(O)cc(O)c4C[C@H]3O)cc(O)c(O)c12 [TF1, theaflavin]		85	4	95	85	75	IC50 (NDH-1 (Complex I)): 45 µM; IC50 ([2]; Membrane-bound ATPase Activity IC50, membrane vesicles from wild type strain 1100): ~60 µM and 60 µM; IC50 [3]: 3 µM
O=C(O[C@@H]1Cc2c(O)cc(O)cc2O[C@@H]1c1cc(=O)c(O)c2c(O)c(O)cc([C@H]3Oc4cc(O)cc(O)c4C[C@H]3O)c2c1)c1cc(O)c(O)c(O)c1 [TF2A, theaflavin-3-gallate]		90	3	95	95	95	IC50 [2, 7]: 20 µM; IC50 [3, 8]: 3.5 µM
O=c1cc(-c2ccccc2)oc2cc(O)c(O)c(O)c12 [baicalein]	complete inhibition						
O=c1c(O)c(-c2ccc(O)cc2O)oc2cc(O)cc(O)c12 [morin]	complete inhibition						
O=C(O[C@@H]1Cc2c(O)cc(O)cc2O[C@@H]1c1cc(O)c(O)c2c(=O)c(O)cc([C@H]3Oc4cc(O)cc(O)c4C[C@H]3O)cc12)c1cc(O)c(O)c(O)c1 [TF2B, theaflavin-3′-gallate]		95	1.5	95	95	90	IC50 [2, 7]: 15 µM; IC50 [3, 8]: 2.5 µM
Oc1cc(O)c2c(c1)O[C@H](c1ccc(O)c(O)c1)[C@H](O)C2 [epicatechin, (−) epicatechin]	complete inhibition						IC50 ([1]; read-out: IC50, E. coli ATP synthase): 4000 µM
(−) epigallocatechin gallate [EGCG, reference compound]		90	4.5	90	95	65	IC50 [2, 7]: ~30 µM and 30 µM; IC50 [3, 8]: 20 µM; IC50 [4]: 17 µM
CC(N)C12CC3CC(CC(C3)C1)C2 (stereo not shown) [rimantadin]	complete inhibition						
COc1cc(C2Oc3cc([C@H]4Oc5cc(O)cc(O)c5C(=O)[C@@H]4O)ccc3OC2CO)ccc1O (stereo partly shown) [silibinin]	complete inhibition						
NC12CC3CC(CC(C3)C1)C2 [amantidin]	complete inhibition						
theaflavin-3,3′-digallate [TF3]							concentration at which superoxide production was completely eliminated ([5]; NADH oxidation by each dehydrogenase): about 15 μM; effect on superoxide production ([5]; added at levels in the range of the IC50 value): superoxide did not increase, but rather decreased
